An excerpt weighted towards active compounds, which were near 9.6% of everything screened.
Lmaj promast: Leishmania major promastigote growth inhibition, primary screen. Leishmania major promastigotes, resazurin fluorescence viability. inhibition, % at 10 µM. hit rate 9% among 200,000; in the data active = inhibition above about 50%;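 also: promastigotes grown with compound for 44 hours at 28 °C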
PMI act: activators of human PMI, primary screen, biochemical, fluorescence intensity, near-Km mannose 6-phosphate. AID 1214, 2008. hit rate 0.005% among 190,000. purified human PMI, coupled resazurin fluorescence, 20 min; stronger effect = higher value; 1 = vehicle control, 0 substrate-free wells. activation factor at 20 µM. Mannose-6-phosphate isomerase (Homo sapiens), P34949;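 active = activation factor of 2 or more at 20 µM, relative to plate controls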
Target sequence (P34949 whole entry, looked up): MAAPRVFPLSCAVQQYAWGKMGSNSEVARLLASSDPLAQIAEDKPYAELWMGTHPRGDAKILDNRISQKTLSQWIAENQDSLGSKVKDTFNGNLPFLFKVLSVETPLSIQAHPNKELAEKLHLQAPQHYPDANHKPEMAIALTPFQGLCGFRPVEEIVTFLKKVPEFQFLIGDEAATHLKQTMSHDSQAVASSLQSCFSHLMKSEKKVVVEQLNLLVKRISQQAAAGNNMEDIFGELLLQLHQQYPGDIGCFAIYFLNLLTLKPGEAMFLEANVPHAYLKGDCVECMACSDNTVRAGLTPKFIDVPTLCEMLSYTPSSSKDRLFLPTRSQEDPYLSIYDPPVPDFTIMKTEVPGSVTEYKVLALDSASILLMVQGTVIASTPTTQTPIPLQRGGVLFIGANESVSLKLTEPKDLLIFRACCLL
HCT116 PTEN-null: growth suppression of PTEN-null HCT116, primary screen, cell-based, CellTiter-Glo; HCT116 PTEN-null viability, 60 h; stronger effect = lower value; viability, % at 10 µM; hit rate 1.2% among 140,000;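 active = viability at or below a set limit, 4 SD under the median of all tested compounds, cut at about 3.7% in these data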;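 also: PTEN knockout HCT116 line with beta catenin targeted HCT116 as companion control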
bCat KO growth: primary screen for growth suppressors in beta-catenin knockout HCT116 cells (colon tumor, human); HCT116 beta-catenin knockout viability, CellTiter-Glo, 60 h; stronger effect = lower value; viability, % at 10 µM; hit rate 1.5% among 140,000;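 active = viability at or under a set limit, the compound median less 4 SD, cut at about 6% in these data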;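 also: 0% = Hyamine 1622 control at 20 µM and 100% = untreated cell control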
PMI act satM6P: human PMI activators, high substrate, primary screen, biochemical, fluorescence intensity, near-saturating mannose 6-phosphate. hit rate 0.34% among 190,000. activation factor at 20 µM. coupled PMI enzyme assay, resazurin fluorescence, 20 min; stronger effect = higher value; 1 = untreated enzyme, 0 = substrate-free blank;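 active = activation factor of 2 or more at 20 µM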
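Test system: human PMI in coupled enzyme assay; Input: PMI at 15 ng/mL final; Medium: HEPES buffer, pH 7.4; Schedule: 20 min incubation at room temperature; Technique: resorufin fluorescence at Ex 544/Em 590 nm; Compound: 20 µM single dose; Probe or stimulus: Near-saturating mannose-6-phosphate, 1.0 mM.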
* = called active by the depositor; · = not tested or not shown.

SMILES	Lmaj promast	PMI act	HCT116 PTEN-null	bCat KO growth	PMI act satM6P
CCOC(=O)C1=C(CNCCc2ccc(Cl)cc2)NC(=O)NC1c1ccc2c(c1)OCO2 (stereo not drawn)	80*	0.9	62	59	0.9
CCOCCCNC(=O)/C(C#N)=C/c1ccc(Cl)c([N+](=O)[O-])c1	100*	1.1	·	·	1
CC(=O)N1CCN(c2ccc(S(C)(=O)=O)cc2[N+](=O)[O-])CC1	-9	1	·	·	1
CCCC(C)C(=O)OCC(=O)Nc1ccc(Br)cc1 (stereo not drawn)	8	1.2	·	·	1.1
CCN1CCN(CC(=O)c2cc(Cl)ccc2Cl)CC1	29	1.6	·	·	2*
Cc1cc(C)c(NC(=O)c2cc(C(=O)O)ccc2C(=O)O)c([N+](=O)[O-])c1	-2	1.2	·	·	1.1
CCCCN(CC)Cc1ccc(CNC(=O)Nc2ccc(OCC)cc2)o1	99*	1	96	84	1.1
O=C(Nc1cccc(S(=O)(=O)Nc2ccc(Cl)cc2)c1)c1ccc(Cl)nc1	21	0.8	10	9	1
CCC(C)c1ccc(NC(=S)NCc2ccccc2OC)cc1 (stereo not drawn)	9	0.9	·	·	0.9
CC1CN(CC(O)COC2CCC(C(C)(C)C)CC2)CC(C)O1 (stereo not drawn)	90*	1.1	·	·	1
O=S(=O)(c1ccc2ccccc2c1)N1CCN(C2CCN(Cc3ccccc3)CC2)CC1	97*	1	52	51	1
O=C(COc1ccc(-c2ccccc2)cc1)N1CCN(C(=O)c2cccnc2)CC1	-5	1	75	89	1
Cc1cccc(N2C(=O)/C(=C\c3ccc(OC(F)F)cc3)c3ccccc3C2=O)c1	5	1	105	99	1.1
O=S(=O)(c1ccc(NC(=S)NCc2ccco2)cc1)N1CCCC1	52*	0.9	93	90	1
O=C(COC(=O)c1ccccc1[N+](=O)[O-])Nc1cc(S(=O)(=O)N2CCOCC2)ccc1N1CCCC1	-1	1	·	·	1
Cc1ccnc(NC(=O)CCC(=O)N(CC(=O)NC2CCCCC2)Cc2cccs2)c1	26	1.1	·	·	1
CCOC(=O)c1c(C)[nH]c(-c2csc(N)n2)c1C	4	1.5	·	·	2*
Cc1onc(C(=O)NC(C)c2ccccc2)c1[N+](=O)[O-] (stereo not drawn)	1	1.2	·	·	1.1
Cc1ccc(-c2nnn(CC(=O)N(Cc3ccccc3F)C(C(=O)NC3CCCC3)c3ccncc3)n2)o1 (stereo not drawn)	19	1.2	87	88	1.2
CCOc1ccc(CN2CCN(C3CCSCC3)CC2CCO)cc1 (stereo not drawn)	73*	1	·	·	1
O=C(Nc1nc(-c2ccncc2)cs1)C1c2ccccc2Oc2ccccc21	90*	1.2	54	59	1.3
Cc1occc1C(=O)NNC(=O)c1ccccc1F	-3	1.1	·	·	1
Oc1c(Cl)cc(Cl)cc1/C=N/Nc1ncc(Br)cn1	96*	1.2	·	·	1.2
CC(=O)Nc1ccc2c(c1)nc1n2CCN(C2CCCCC2)C1	7	1.6	·	·	1.5
O=C(Cc1ccc(Cl)cc1Cl)Nc1cccc(S(=O)(=O)Nc2ccccc2F)c1	75*	0.4	86	91	0.6
SMILES	Lmaj promast	PMI act	HCT116 PTEN-null	bCat KO growth	PMI act satM6P
Fc1cccc(-c2cc3nc4c(c(NCc5ccco5)n3n2)CCCC4)c1	87*	0.9	65	65	1
COC(=O)c1[nH]c2ccccc2c1NC(=O)CN1CCN(C/C=C/c2ccccc2)CC1	64*	1	55	57	1
C=CCn1c(=NC(=O)c2ccc(S(=O)(=O)N3CCCc4ccccc43)cc2)sc2cc(S(N)(=O)=O)ccc21	100*	0.8	64	69	0.4
CSc1ncccc1C(=O)NC(C)C1CC2CCC1C2 (stereo not drawn)	0	0.9	·	·	0.9
O=C1c2ccccc2NC(c2ccc([N+](=O)[O-])cc2)N1O (stereo not drawn)	-4	1	·	·	1.2
Cc1ccc(NC(=S)NC2CC3CCC(C2)N3Cc2ccco2)cc1C (stereo not drawn)	100*	1	83	75	1
CC(C)OC(=O)Cn1cc(C#N)c2ccccc21	0	0.9	·	·	1
CCOc1cc(N2CCOCC2)c(OCC)cc1NC(=O)COC(=O)c1cccc2ccccc12	3	0.8	76	80	0.8
Cc1ccc([N+](=O)[O-])cc1NC(=O)CN(C(=O)c1ccc(Cl)cc1)C1CCCCC1	33	0.9	24	41	1
Cc1ccc2cc(CN(Cc3ccc4c(c3)OCO4)Cc3nnnn3Cc3ccco3)c(=O)[nH]c2c1C	68*	0.9	74	87	0.9
Cc1cc(C(=O)CN2C(=O)NC(c3ccccc3)(c3ccccc3)C2=O)c(C)n1Cc1ccco1	52*	0.8	68	65	0.8
O=C(NC(=S)N1CCCCC1)c1cccs1	55*	0.8	94	91	0.9
CCCCCOc1ccc(Cn2ccnc2)cc1[N+](=O)[O-]	40	1.2	84	64	1.1
CCOC(=O)c1sc(N)c(C(=O)Nc2ccccc2OC)c1C	-6	0.4	·	·	0.7
O=C(/C=C/c1ccccc1)NCCN1CCOCC1	63*	1	95	101	0.9
CCOc1ccc(N2Cc3ccccc3C2)cc1	-2	1.4	·	·	1.2
CCN(CC)C(=O)C1CCN(Cc2cccc(OCc3ccccc3)c2)CC1	100*	1	82	84	1.1
COc1ccccc1N1CCN(Cc2ccc(OC)c(OC)c2OC)CC1	3	1	71	66	1
CCSc1nnc(NC(=O)C2CCN(S(=O)(=O)c3c(C)c(C)cc(C)c3C)CC2)s1	2	0.9	97	91	1
Nc1nc2n(n1)C(c1cccc(Br)c1)CC(c1ccc(F)cc1)N2 (stereo not drawn)	93*	0.9	90	101	1
Cc1nn(-c2ccccc2)c(N2CCCC2)c1/C=N/O	72*	0.9	86	91	0.9
O=C(Nc1nc2ccccc2s1)C1=NN(c2ccccc2)C(=O)CC1	30	0.9	94	97	0.9
N#CC(C#N)=C1C=CC=CN1/C(=C\c1ccco1)C(=O)c1ccc(-c2ccccc2)cc1	100*	1	1.5*	1.7*	1
COc1ccccc1CCNC(=O)/C(=C/c1cccnc1)NC(=O)c1ccccc1	9	1	92	89	1
Cc1nn(-c2ccccc2)c(N2CCCC2)c1/C=N/n1cnc2scc(-c3ccccc3)c2c1=O	56*	0.9	51	67	1
Cn1cc(C(=O)N/N=C/C(Br)=C\c2ccccc2)ccc1=O	80*	1.1	6	14	1
CNC(=O)CCC(=O)Nc1ccc(C)cc1	-2	0.8	·	·	1
Cc1csc(-c2cnn(-c3ccccc3)c2NC(=O)c2ccc(C(F)(F)F)cc2)n1	12	0.8	84	95	0.9
O=Nc1ccc(NOC(=O)c2ccccc2Br)cc1	73*	0.9	96	85	0.8

Bioassay records (PubChem BioAssay)
